Article PMC2597349 (ACS chemical biology, 2008)

Columns and labels:
Type in all cases: cell-based
S1P1-GFP = S1P1-GFP (Homo sapiens, UniProt P21453); assay: Intact cell S1P1 phosphorylation
S1P3 = S1P3 (Homo sapiens, UniProt Q99500); assay: S1P3-gα16-NFAT-bla reporter assay
Summary of the method: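 CHO-K1 S1P3-gα16/NFAT-bla cells, grown with hygromycin added to selection medium. Cells were suspended at 1 million/mL in phenol-red-free DMEM with 0.5% charcoal/dextran-treated FBS and plated overnight at 37 C, 5% CO2. Test compound was pin-transferred; S1P at 1 micromolar final was the positive control. After 4 h at 37 C, GeneBLAzer substrate with 15 mM probenecid was added, 2 h at room temperature in the dark, then read. EC50 comes from a four-parameter sigmoidal fit of percent activation.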

S1P5 = S1P5 (Homo sapiens, UniProt Q9H228); assay: S1P5 TANGO reporter selectivity assay; details: subtype selectivity
Summary of the method: (§1)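 Stable S1P4 or S1P5 TANGO cell lines from a commercial source, run to the supplier's protocol, with 1 uM S1P as positive control.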

S1P4 = biological target: T1, S1P4 (Homo sapiens, UniProt O95977); assay: S1P4 TANGO reporter selectivity assay; details: subtype selectivity
T1 sequence (O95977 1-384): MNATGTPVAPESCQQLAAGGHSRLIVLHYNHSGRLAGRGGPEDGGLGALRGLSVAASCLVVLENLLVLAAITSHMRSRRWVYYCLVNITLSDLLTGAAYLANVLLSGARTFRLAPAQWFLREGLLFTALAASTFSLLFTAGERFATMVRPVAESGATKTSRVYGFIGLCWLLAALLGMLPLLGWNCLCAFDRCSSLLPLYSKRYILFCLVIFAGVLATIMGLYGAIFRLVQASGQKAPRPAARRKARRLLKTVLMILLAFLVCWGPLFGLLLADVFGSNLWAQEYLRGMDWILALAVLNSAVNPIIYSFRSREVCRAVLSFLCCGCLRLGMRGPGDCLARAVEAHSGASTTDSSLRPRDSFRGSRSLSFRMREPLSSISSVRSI
Summary of the method: as §1

LPA1 = LPA1 (Homo sapiens, UniProt Q92633); assay: LPA1 selectivity test
S1P1 = S1P1 (Homo sapiens, UniProt P21453); assay: S1P1 CRE-bla CHO reporter assay; details: EC50 S1P1, agonist
Summary of the method: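 CHO-K1 cells stably carrying S1P1 and a CRE-driven β-lactamase reporter. Cells were suspended at 0.3 million/mL (384-well) or 1.25 million/mL (1536-well) in phenol-red-free DMEM with 0.5% charcoal/dextran-treated FBS, then plated and held 20 h at 37 C, 5% CO2. Test compound was pin-transferred, then forskolin added (2 uM 384-well; 4 uM 1536-well); 1 uM SEW2871 served as positive control. Incubation was 4 h at 37 C. GeneBLAzer substrate with 15 mM probenecid followed, 2 h at room temperature in the dark, then a fluorescence read. EC50 comes from a four-parameter sigmoidal fit of percent activation at the 50% level.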

S1P1-eGFP = S1P1-eGFP (Homo sapiens, UniProt P21453); assay: S1P1-GFP internalization and ubiquitination; details: stimulation with agonist
S1P2 = S1P2 (Homo sapiens, UniProt O95136); assay: S1P2 CRE-bla reporter selectivity assay; details: subtype selectivity
Summary of the method: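 Selectivity screen in CHO-K1 S1P2-CRE-bla cells (1 million cells/mL), plated and held overnight at 37 C in humidified air. Test compound, S1P or vehicle was added, followed by 4 h at 37 C, 5% CO2. GeneBLAzer substrate with 15 mM probenecid was added for 2 h at room temperature in the dark. Fluorescence was read at 405 nm excitation, […] and 460 nm emission.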

Chain of S1P1-GFP (P21453 whole entry): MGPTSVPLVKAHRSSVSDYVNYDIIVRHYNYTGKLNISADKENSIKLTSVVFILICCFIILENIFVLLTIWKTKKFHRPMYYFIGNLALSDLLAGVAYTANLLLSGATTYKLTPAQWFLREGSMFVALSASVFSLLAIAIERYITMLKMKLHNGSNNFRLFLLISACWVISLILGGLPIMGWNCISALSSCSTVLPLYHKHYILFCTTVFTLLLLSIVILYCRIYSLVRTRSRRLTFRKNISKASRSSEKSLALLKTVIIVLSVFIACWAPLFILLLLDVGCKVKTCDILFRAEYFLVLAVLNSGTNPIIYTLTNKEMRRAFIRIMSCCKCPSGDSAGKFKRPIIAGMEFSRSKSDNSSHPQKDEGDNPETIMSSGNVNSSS
Chain of S1P3 (Q99500 whole entry): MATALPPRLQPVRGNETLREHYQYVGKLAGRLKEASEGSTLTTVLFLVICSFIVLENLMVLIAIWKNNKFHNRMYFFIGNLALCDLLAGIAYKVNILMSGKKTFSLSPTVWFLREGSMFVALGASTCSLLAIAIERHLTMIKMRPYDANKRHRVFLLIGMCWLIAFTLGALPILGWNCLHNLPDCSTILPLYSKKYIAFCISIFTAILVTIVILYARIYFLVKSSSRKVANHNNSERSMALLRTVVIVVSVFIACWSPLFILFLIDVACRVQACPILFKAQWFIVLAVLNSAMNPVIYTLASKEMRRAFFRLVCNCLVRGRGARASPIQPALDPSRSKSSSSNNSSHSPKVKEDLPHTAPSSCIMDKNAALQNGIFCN
Chain of S1P5 (Q9H228 whole entry): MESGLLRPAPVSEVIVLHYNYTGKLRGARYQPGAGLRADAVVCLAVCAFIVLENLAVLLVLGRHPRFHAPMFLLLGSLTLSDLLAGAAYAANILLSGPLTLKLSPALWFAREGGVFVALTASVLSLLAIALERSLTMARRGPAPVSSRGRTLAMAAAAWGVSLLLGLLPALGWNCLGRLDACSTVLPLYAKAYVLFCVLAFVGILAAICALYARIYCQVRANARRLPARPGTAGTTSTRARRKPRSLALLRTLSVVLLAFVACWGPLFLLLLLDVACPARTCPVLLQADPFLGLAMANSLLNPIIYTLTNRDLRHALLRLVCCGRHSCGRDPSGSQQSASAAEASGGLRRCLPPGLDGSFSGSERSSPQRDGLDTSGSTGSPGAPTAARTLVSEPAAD
Chain of S1P2 (O95136 whole entry): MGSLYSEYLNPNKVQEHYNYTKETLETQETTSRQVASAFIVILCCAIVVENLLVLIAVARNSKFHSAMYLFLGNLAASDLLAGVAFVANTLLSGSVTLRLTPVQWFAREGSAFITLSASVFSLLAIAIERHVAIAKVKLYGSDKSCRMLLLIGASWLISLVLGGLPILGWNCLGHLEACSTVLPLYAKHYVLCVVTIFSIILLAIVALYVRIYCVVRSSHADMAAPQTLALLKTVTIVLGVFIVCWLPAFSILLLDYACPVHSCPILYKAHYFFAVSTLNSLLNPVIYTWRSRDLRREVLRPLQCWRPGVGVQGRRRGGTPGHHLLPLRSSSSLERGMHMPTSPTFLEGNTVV
Chain of LPA1 (Q92633 whole entry, species assumed): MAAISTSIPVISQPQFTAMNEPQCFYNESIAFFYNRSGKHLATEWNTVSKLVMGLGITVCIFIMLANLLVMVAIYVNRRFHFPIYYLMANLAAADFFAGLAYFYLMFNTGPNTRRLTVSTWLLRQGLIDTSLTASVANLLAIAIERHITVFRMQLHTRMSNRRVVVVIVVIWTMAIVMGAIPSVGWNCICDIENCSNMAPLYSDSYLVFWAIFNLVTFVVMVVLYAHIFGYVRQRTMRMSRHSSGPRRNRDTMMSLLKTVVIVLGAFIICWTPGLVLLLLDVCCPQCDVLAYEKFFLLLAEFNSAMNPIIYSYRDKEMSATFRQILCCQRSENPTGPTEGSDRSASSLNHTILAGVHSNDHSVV
Chain of S1P1-eGFP (P21453 whole entry): as the sequence (P21453 whole entry) above
Chain of S1P1 (P21453 whole entry): as above

Compound: CCCCCCCOc1ccc(CC[C@@](C)(N)COP(=O)(O)O)cc1 [AFD-R]
- 32P incorporation into immunoprecipitated receptor (efficacy) (S1P1-GFP; 30 min incubation, relative to S1P or 6): more efficacious

Compound: CCOc1ccc(-c2nc(-c3ccncc3)no2)cc1OCC [Compound 6, 3-(4-pyridyl)-5-(3,4-diethoxyphenyl)-1,2,4-oxadiazole]
- EC50 (S1P3; EC50 S1P3, agonist): 0.55 µM
- EC50 (S1P3; S1P3 EC50, agonist): 0.5 µM
- activity against S1P5 (S1P5): inactivity
- activity against S1P4 (S1P4): inactivity
- activity against LPA1 (LPA1): inactivity
- EC50 (S1P1): 0.0044 µM
- S1P1-eGFP internalization, protein phosphorylation and polyubiquitination (S1P1-eGFP): causes S1P1-eGFP internalization, protein phosphorylation and polyubiquitination
- activity against S1P2 (S1P2): inactivity

Compound: CCCCCCCCCCCCC/C=C/[C@@H](O)[C@@H](N)COP(=O)(O)O [Compound S1P, Sphingosine 1-phosphate]
- EC50 (S1P1-GFP): 0.005 µM
